Assay outcomes deposited in PubChem by Sanford-Burnham Center for Chemical Genomics.
Shown are actives, neighbours in structure and some others; about 1.8% of the full set was active somewhere.
697 NFkB inh: inhibitors of PMA/ionomycin-induced NF-kB reporter, 697 cells, primary screen, B-cell NF-kB inhibitor project, cell-based, luminescence, uHTS | 697 B-cell NF-kB luciferase reporter, 16 h | 0.33% of 330,000 active | inhibition, % at 4 µM | AID 435022, 2010; in the data active means inhibition above about 35%
H9c2 TAG inh: inhibitors of triacylglycerol accumulation, primary screen, cell-based, uHTS, fluorescence, H9c2; 0.66% of 230,000 active; H9c2 cells, Nile Red lipid (TAG) fluorescence; cells loaded with 200 µM oleic acid; inhibition, % at 12.5 µM; AID 651582, 2012;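 active means pattern-corrected inhibition of lipid staining of at least 50% with the nuclear-stain viability signal not falling by more than 50%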
Hep lipid drop: inhibitors of hepatocyte lipid droplet formation, primary screen, imaging, high-throughput imaging, BODIPY stain; AML12 mouse hepatocytes, oleate lipid droplets; inhibition, % at 6.5 µM; 0.4% of 240,000 active;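 active means lipid droplet intensity inhibited by at least 50%, with more than 500 cells counted; inconclusive means wells with under 300 cells, treated as cytotoxic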
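Assay system: AML12 mouse liver cells | Compound: 6.5 µM single-point dosing | Schedule: Overnight exposure | Technique: Fluorescence imaging, 20x objective, two fields per well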
Jurkat NFkB inh: inhibitors of induced NF-kB luciferase reporter, primary screen, TCR NF-kB activation inhibitor project, cell-based, luminescence, uHTS; Jurkat, PMA/ionomycin-induced NF-kB luciferase reporter; inhibition, % at 4 µM; 0.53% of 330,000 active; AID 435003, 2010; in the data active means inhibition above about 50%
iPSC survival up: enhancers of single-cell hiPSC survival, primary screen, ATPlite luminescence | 100% = ROCK inhibitor wells, 0% = DMSO | survival enhancement, % at 20 µM | 0.044% of 360,000 active; in the data active means survival enhancement above about 18%;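 further: cells exposed to compounds for 16 hours before the ATP read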
Gli-Sufu block: Gli-Sufu pathway antagonists, primary screen, luciferase luminescence, Sufu-KO-LIGHT cells, uHTS. 0.74% of 340,000 active. Sufu-KO-LIGHT fibroblasts, Gli luciferase reporter luminescence. inhibition, % at 5 µM;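 active means inhibition above about 55%, limit read from the data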
Jurkat NFkB conf: PMA/ionomycin-induced NF-kB reporter inhibitors, Jurkat retest, confirmation, T-cell NF-kB inhibitor project, cell-based, luminescence, single concentration | inhibition, % at 4 µM | 27% of 2,700 active | Jurkat NF-kB luciferase, 16 h | shares compounds with Jurkat NFkB inh;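 active means inhibition reaching about 45% at 4 µM in either replicate, limit read from the data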
697 NFkB conf: PMA/ionomycin-induced NF-kB reporter inhibitors, 697 retest, confirmation, B-cell NF-kB inhibitor project, cell-based, luminescence, single concentration | shares compounds with 697 NFkB inh | 697 B-cell NF-kB luciferase, 16 h | inhibition, % at 4 µM | 35% of 2,000 active | AID 449746, 2010; in the data active means inhibition mostly above about 28%, no sharp cut-off; inactive means mostly below about 22%
Gli-Sufu confirm: Gli-SUFU pathway antagonists, confirmation, single concentration, luciferase luminescence, Sufu-KO-LIGHT cells. shares compounds with Gli-Sufu block. Gli luciferase reporter. inhibition, % at 5 µM. 40% of 2,500 active. AID 602428, 2012;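 active means mean inhibition at 5 µM reaching about 45%, limit read from the data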
Gli cytotox: cytotoxicity in Sufu-KO-LIGHT cells, confirmation, cytotoxicity control for Gli-SUFU antagonist project, cell-based, ATP luminescence, single concentration; shares compounds with Gli-Sufu block; cytotoxicity, % at 5 µM; 32% of 2,500 active;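 active means mean cytotoxicity at 5 µM above about 25%, limit read from the data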;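 further: cells exposed to compound overnight for roughly 16 to 18 hours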
Wnt3a counter: Wnt3a reporter signal inhibition, confirmation, counter-screen for Gli-SUFU antagonist project, Wnt-LIGHT cells, luminescence, single concentration | shares compounds with Gli-Sufu block | Wnt3a-driven luciferase reporter | inhibition, % at 6.25 µM | 20% of 2,500 active | AID 651995, 2013;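 active means mean inhibition above about 25%, limit read from the data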
H9c2 TAG conf: triacylglycerol accumulation inhibitors, retest, confirmation, cell-based, single concentration, Nile Red fluorescence, H9c2; shares compounds with H9c2 TAG inh; H9c2 lipid accumulation; cells loaded with 200 µM oleic acid; inhibition, % at 12.5 µM; 71% of 990 active;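 active means mean inhibition across replicates of 40% or more; inactive means mean inhibition below 40%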
Hits are given with their value; – = inactive; ? = inconclusive; · = no result shown.

SMILES	697 NFkB inh	H9c2 TAG inh	Hep lipid drop	Jurkat NFkB inh	iPSC survival up	Gli-Sufu block	697 NFkB conf	others
CCOc1ccc(-n2nc3cc(C)c(N)cc3n2)cc1	–	–	–	–	–	–	·	Jurkat NFkB conf=–
CC1Cc2cc(-c3csc(NC(=O)Cc4cccs4)n3)ccc2N1S(C)(=O)=O (stereo not drawn)	56	·	–	57	–	–	–	Jurkat NFkB conf=76
C/C(=N\Nc1cccc2cccnc12)c1ccccn1	–	–	·	–	–	–	–	Jurkat NFkB conf=–
O=C(Nc1nc2ccccc2[nH]1)c1ccc(F)cc1	–	·	·	–	–	–	·	Jurkat NFkB conf=–
O=C(Cc1cccs1)Nc1nc2c(s1)CCCC2	–	·	–	–	–	–	–	Jurkat NFkB conf=–
O=C(COC(=O)c1ccc[nH]c1=O)Nc1ccc(N2CCCCC2)cc1	79	–	·	51	–	–	80	Jurkat NFkB conf=70
CCOc1ccc(S(=O)(=O)Nc2ccccc2C(=O)N(C)C2CCN(C)CC2)cc1	–	–	·	–	–	·	·
Cc1cc(OCC(=O)Nc2sc3c(c2C#N)CC(C)(C)NC3(C)C)c(C(C)C)cc1Cl	–	·	–	–	–	–	·
Cc1ccc(C(=O)O/N=C(\N)c2ccccc2)c(Cl)c1	–	–	–	–	–	–	–
O=C(CCc1ccccc1)N=C1SC2CS(=O)(=O)CC2N1c1ccccc1 (stereo not drawn)	–	·	–	–	–	–	·
C#CC(=O)N(c1cccc(OC)c1)C(C(=O)NC1CCCC1)c1cccs1 (stereo not drawn)	103	·	·	99	–	–	100	Jurkat NFkB conf=94
CCOC(CNC(=O)c1ccc2nc(N3CCC(C)CC3)sc2c1)OCC	–	–	–	–	–	–	–
C=CCN=c1scc(-c2ccccc2)n1/N=C/c1ccccn1	–	–	–	–	–	–	–	Jurkat NFkB conf=–
CC(C)N(CCNCc1nnc(-c2ccccc2)o1)C(C)C	–	–	–	–	–	–	·
Cc1ccc2cc3cc(C(=O)N4CCCCC4C)oc3nc2c1 (stereo not drawn)	–	–	·	–	–	–	–	Jurkat NFkB conf=–
Cc1nn(-c2ccccc2)c(Cl)c1/C=N/Nc1nc2ccccc2[nH]1	–	–	–	–	–	–	–	Jurkat NFkB conf=–
CN=c1scc(-c2ccccc2F)n1/N=C/c1ccc[nH]1	36	–	–	70	–	86	42	Jurkat NFkB conf=75
COc1ccc(C(=O)Nc2ccc(Cl)cc2C(=O)NCc2ccco2)cc1	–	61	–	52	–	–	·	Jurkat NFkB conf=–;H9c2 TAG conf=73
Cc1cc(C)c(C#N)c(SCc2nnc(-c3ccccc3)o2)n1	–	–	–	–	–	70	–	Gli-Sufu confirm=83;Gli cytotox=35;Wnt3a counter=96
COc1cc(C2C(C#N)=C(N)Oc3cc4c(cc32)OCO4)cc(OC)c1OC (stereo not drawn)	–	51	?	77	–	58	·	Jurkat NFkB conf=–;Gli-Sufu confirm=56;Gli cytotox=51;Wnt3a counter=–;H9c2 TAG conf=71
Cc1cccc(/C(N)=N/OC(=O)c2ccc(F)cc2)c1	–	·	–	–	–	–	–
CCN=c1scc(-c2ccccc2)n1/N=C/c1ccccn1	–	–	–	–	–	–	–	Jurkat NFkB conf=–
CCOc1ccc(-c2nc(CSCC(=O)NCC3CCCO3)c(C)o2)cc1 (stereo not drawn)	88	·	–	–	–	89	–	Gli-Sufu confirm=89;Gli cytotox=–;Wnt3a counter=–
N#C/C(=N\Nc1ccccc1[N+](=O)[O-])C(=N)N1CCCCC1	–	–	–	–	–	–	·	Jurkat NFkB conf=–
CCOc1cc(/C=C2\CCC/C(=C\c3cc(Cl)c(O)c(OCC)c3)C2=O)cc(Cl)c1O	–	–	·	–	–	–	–
SMILES	697 NFkB inh	H9c2 TAG inh	Hep lipid drop	Jurkat NFkB inh	iPSC survival up	Gli-Sufu block	697 NFkB conf	others
Clc1ccc(/C=C/c2nc3ccccc3[nH]2)c(Cl)c1	–	·	·	–	–	–	–
O=C(O)CSCC(=O)Nc1ccc(C2CCCCC2)cc1	90	·	?	63	–	–	83	Jurkat NFkB conf=78
COc1ccc(CNc2ncc(-c3ccc(F)cc3)n2C)c2ccccc12	40	–	–	71	–	56	48	Jurkat NFkB conf=50
O=C(Nc1ccccc1)Nc1ncc([N+](=O)[O-])s1	–	–	–	–	–	–	–
CN(C)c1ccc(-c2noc(-c3ccccc3O)n2)cc1	–	–	·	–	–	–	–	Jurkat NFkB conf=–
O=c1cc(-c2ccc(O)c(-c3c(O)cc(O)c4c(=O)cc(-c5ccc(O)cc5)oc34)c2)oc2cc(O)cc(O)c12	40	–	–	–	–	–	–
O=C(CN(Cc1ccccc1)C(=O)CCC(=O)Nc1nccs1)NCC1CCCO1 (stereo not drawn)	–	·	–	–	–	–	·	Gli-Sufu confirm=–;Gli cytotox=–;Wnt3a counter=–
CC(C)CN1C(=O)c2ccc(NC(=O)Cc3ccccc3)cc2C1=O	–	–	–	–	–	–	·
O=c1cc(-c2ccc(O)cc2)oc2c(-c3c(O)cc(O)c4c(=O)cc(-c5ccc(O)cc5)oc34)c(O)cc(O)c12	–	·	·	–	–	–	·
COc1cccc(-c2nc(-c3ccc(Br)o3)no2)c1	–	–	–	–	–	–	·	Jurkat NFkB conf=–
CCCCOc1ccccc1C1CC(=O)NC2=C1C(=O)CCC2 (stereo not drawn)	–	71	·	62	–	–	·	Jurkat NFkB conf=50;H9c2 TAG conf=66
CC(C)Cn1c(S(=O)(=O)O)nc2ccccc21	35	–	–	–	–	–	–
O=C1CCC2S/C(=C/Nc3ccc(C(F)(F)F)cc3)C(=O)N12 (stereo not drawn)	81	–	–	–	–	58	49	Gli-Sufu confirm=60;Gli cytotox=–;Wnt3a counter=106
O=C(Nc1cccc(S(=O)(=O)Nc2ccc(Cl)cc2)c1)c1ccc(Cl)nc1	57	–	–	–	–	68	53	Gli-Sufu confirm=64;Gli cytotox=39;Wnt3a counter=–
